# Results reported in ChEMBL document CHEMBL4033772, “New Class of Antitrypanosomal Agents Based on Imidazopyridines” (ACS Med Chem Lett, 2017).
# Active and inactive are the calls of the source. The rule behind the calls is not given here.
# System: Trypanosoma cruzi
# Assay: Antitrypanosomal activity against Trypanosoma cruzi Tulahuen amastigotes infected in mouse 3T3 cells after 6 days by beta galactosidase reporter asay
# Type: functional, cell-based
# Settings: NIH3T3, 144 h
SMILES,EC50 [nM],EC90 [nM]
O=C(Nc1ccn2cc(-c3cccc(F)c3F)nc2c1)N1CC[C@H](F)C1,940,1360
O=C(Nc1ccn2cc(-c3ccc(F)c(F)c3)nc2c1)N1CCCCC1,2840,4400
O=C(Nc1ccn2cc(-c3cccc(F)c3F)nc2c1)N1CCCC1,1020,1610
O=C(Nc1ccc2nc(-c3ccc(F)c(F)c3)cn2c1)N1CC[C@H](F)C1,9940,> 20000

# More lines, now with the values ahead:
EC50 [nM],EC90 [nM],SMILES
690,1360,O=C(Cn1ccnc1[N+](=O)[O-])NCc1ccccc1 [BENZNIDAZOLE]
6270,> 20000,O=C(Nc1ccn2cc(-c3ccc(F)c(F)c3)nc2c1)c1cccnc1
2680,3920,O=C(Nc1ccn2cc(-c3cccs3)nc2c1)N1CC[C@H](F)C1

# System: Trypanosoma brucei brucei
# Assay: Antitrypanosomal activity against Trypanosoma brucei brucei BF427 after 48 hrs by Alamar Blue-based assay
# Type: functional
# Settings: BF427, 48 h
SMILES,EC50 [nM],EC90 [nM]
O=C(Nc1ccn2cc(-c3cccc(F)c3F)nc2c1)N1CC[C@H](F)C1,180,920
O=C(Nc1ccn2cc(-c3ccc(F)c(F)c3)nc2c1)N1CCCCC1,1200,1750
O=C(Nc1ccn2cc(-c3cccc(F)c3F)nc2c1)N1CCCC1,580,2760
O=C(Nc1ccc2nc(-c3ccc(F)c(F)c3)cn2c1)N1CC[C@H](F)C1,> 20000,> 20000

# Results, then the compound that gave them:
EC50 [nM],EC90 [nM],SMILES
6300,> 20000,O=C(Nc1ccn2cc(-c3ccc(F)c(F)c3)nc2c1)c1cccnc1
1000,2670,O=C(Nc1ccn2cc(-c3cccs3)nc2c1)N1CC[C@H](F)C1

# System: not listed separately
# Assay: Cytotoxicity against human CRL8155 cells after 48 hrs by Alamar Blue-based assay
# Type: cell-based
# Settings: CRL8155, 48 h
# Outline: (§1)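 Cytotoxicity tested against human lymphoblasts CRL-8155 and hepatocytes HepG2. Highest concentration tested was 50 µM.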
row,SMILES,EC50 [nM]
1,O=C(Nc1ccn2cc(-c3ccc(F)c(F)c3)nc2c1)c1cccnc1,> 50000
2,O=C(Nc1ccn2cc(-c3cccc(F)c3F)nc2c1)N1CC[C@H](F)C1,> 50000
3,O=C(Nc1ccn2cc(-c3ccc(F)c(F)c3)nc2c1)N1CCCCC1,47400
4,O=C(Nc1ccn2cc(-c3cccc(F)c3F)nc2c1)N1CCCC1,> 50000
5,O=C(Nc1ccc2nc(-c3ccc(F)c(F)c3)cn2c1)N1CC[C@H](F)C1,> 50000
6,O=C(Nc1ccn2cc(-c3cccs3)nc2c1)N1CC[C@H](F)C1,> 50000

# System: HepG2
# Assay: Cytotoxicity against human HepG2 cells after 48 hrs by Alamar Blue-based assay
# Type: cell-based
# Settings: HepG2, 48 h
# Outline: as §1
row,SMILES,EC50 [nM]
1,O=C(Nc1ccn2cc(-c3ccc(F)c(F)c3)nc2c1)c1cccnc1,> 50000
2,O=C(Nc1ccn2cc(-c3cccc(F)c3F)nc2c1)N1CC[C@H](F)C1,> 50000
3,O=C(Nc1ccn2cc(-c3ccc(F)c(F)c3)nc2c1)N1CCCCC1,> 50000
4,O=C(Nc1ccn2cc(-c3cccc(F)c3F)nc2c1)N1CCCC1,> 50000
5,O=C(Nc1ccc2nc(-c3ccc(F)c(F)c3)cn2c1)N1CC[C@H](F)C1,> 50000
6,O=C(Nc1ccn2cc(-c3cccs3)nc2c1)N1CC[C@H](F)C1,> 50000

# System: not listed separately
# Assay: Half life in mouse liver microsomes by LC-MS/MS method
# Type: ADME, microsome
# Settings: not given
# Outline: (§2)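 Incubation with mouse liver microsomes, run in duplicate. Testosterone and dextromethorphan included as controls in each assay.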
row,SMILES,half-life [h]
1,O=C(Nc1ccn2cc(-c3cccc(F)c3F)nc2c1)N1CC[C@H](F)C1,> 1

# System: Liver
# Assay: Stability of the compound in mouse liver microsomes assessed as compound remaining by LC-MS/MS method
# Type: ADME, microsome
# Settings: not given
# Outline: as §2
row,SMILES,Stability [%]
1,O=C(Nc1ccn2cc(-c3cccc(F)c3F)nc2c1)N1CC[C@H](F)C1,86.3

# System: not listed separately
# Assay: Solubility of the compound in PBS at pH 7.4 at 50 uM after overnight incubation by LC-MS/MS method
# Type: physicochemical
# Settings: not given
# Outline: (§3)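 Solubility measured at pH 7.4, 6.5 and 2.0.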
row,SMILES,solubility at 50 µM [µM]
1,O=C(Nc1ccn2cc(-c3cccc(F)c3F)nc2c1)N1CC[C@H](F)C1,6.4

# System: not listed separately
# Assay: Solubility of the compound in PBS at pH 6.5 at 50 uM after overnight incubation by LC-MS/MS method
# Type: physicochemical
# Settings: not given
# Outline: as §3
row,SMILES,solubility at 50 µM [µM]
1,O=C(Nc1ccn2cc(-c3cccc(F)c3F)nc2c1)N1CC[C@H](F)C1,6.8

# System: not listed separately
# Assay: Solubility of the compound in HCl at pH 2.0 at 50 uM after overnight incubation by LC-MS/MS method
# Type: physicochemical
# Settings: not given
# Outline: as §3
row,SMILES,solubility at 50 µM [µM]
1,O=C(Nc1ccn2cc(-c3cccc(F)c3F)nc2c1)N1CC[C@H](F)C1,53.1

# System: not listed separately
# Assay: Protein binding in Swiss Webster mouse plasma assessed as drug recovery at 2 uM by LC-MS/MS analysis
# Type: ADME, cell-free
# Settings: read-out: Drug recovery
# Outline: (§4)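 Plasma protein binding measured in 100% mouse plasma, giving % recovery and % fraction unbound. Propranolol control included in every experiment.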
row,SMILES,recovery at 2 µM [%]
1,O=C(Nc1ccn2cc(-c3cccc(F)c3F)nc2c1)N1CC[C@H](F)C1,68.4

# System: not listed separately
# Assay: Fraction unbound in Swiss Webster mouse plasma at 2 uM by LC-MS/MS analysis
# Type: ADME, cell-free
# Settings: not given
# Outline: as §4
row,SMILES,fraction unbound at 2 µM
1,O=C(Nc1ccn2cc(-c3cccc(F)c3F)nc2c1)N1CC[C@H](F)C1,0.026

# System: Trypanosoma cruzi
# Assay: Antitrypanosomal activity against bioluminescent PpyRE9h expressing Trypanosoma cruzi Tulahuen […] infected subcutaneously in BALB/c mouse assessed as suppression of Trypanosoma cruzi infection at 100 mg/kg, po qd administered for 5 days measured after 6 weeks by IVIS imaging analysis
# Type: functional, organism-based
# Settings: not given
row,SMILES,Activity
1,O=C(Cn1ccnc1[N+](=O)[O-])NCc1ccccc1 [BENZNIDAZOLE],Active
